From the RNAGym collection of RNA variant scans (doi:10.1126/science.aae0568)
Variants at the floor of the assay were thinned out.

B1: tRNA (parent)
chain: GUUCCGUUGGCGUAAUGGUAACGCGUCUCCCUCCUAAGGAGAAGACUGCGGGUUCGAGUCCCGUACGGAACG

Variants of: B1
Assay: yeast fitness relative to wild type (ratio to wild type); higher = fitter; tRNA-Arg(CCU), competitive growth, 37 C, YPD
In short: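 For this measurement, the tRNA-Arg(CCU) gene was varied by chemical synthesis at a 3% per-site mutation rate across 69 sites, and each variant was placed at the native genomic locus in Saccharomyces cerevisiae. The pooled strains went through a 24-hour competition in YPD at 37°C in six parallel replicates, with amplicons from start and end populations read by 100-nucleotide paired-end sequencing. Darwinian fitness relative to wild type followed from the change in each genotype's frequency. Genotypes needed ≥ 100 starting reads, and estimates < 0.5 were set to 0.5.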

Variant	yeast fitness
GUUUCGUUGGCGUAAUGGUAUCGCGUCUCCCUCCUAAGGAGGAGACUGCCGGUUCGAGUCCCGUAUGGAUCG [C4U A21U A42G G50C C66U A70U]	≤ 0.5
GUUUCGUUGGCGUAAUGGUAACGCGUCUCCCUCCUCAGGAGAAGACUGCGGGUUCGAGUCCCAUACGGAACG [C4U A36C G63A]	0.536
GUUUCGUUGGCGUAAUGGUAGCGCGUCUCCCACCUAAGGCGAAGAAUGCGGGUUCGAGUCCCGUACGGAACG [C4U A21G U32A A40C C46A]	0.769
GUUUCGUUGGCGUAAUGGUAGCGCGUCUGCUUCCUAAGGAAAAGACUGCCGGUUCGAGUCCCGUACGGACCG [C4U A21G C29G C31U G41A G50C A70C]	0.599
GUUUCGUUGGCGUAAUGGUACCGCGUCUCCCUCCUAAGGAGAAAACUGCGGGUUCGAGUCCCGUACGGAACG [C4U A21C G44A]	≤ 0.5
GUUUCGUUGGCGUAAUGGUAACGCGUCUCCCUCCUAGGGACAAGACUGCGGGUUGGAGUCCCGUACGGAACG [C4U A37G G41C C55G]	0.537
GUUUCGUUGGCGUAAUGGUAGCGCGUCUCCCUCCUAAGGAGAAGAAUGCGGGUUCGAGUCCCGUACGCAACG [C4U A21G C46A G68C]	0.544
GUUUCGUUGGCGUAAUGGUAACGCGUCUCCCUCCUAGGCAGAAGACUGCGGGUUCGAGUCCCGUGCGGAACG [C4U A37G G39C A65G]	≤ 0.5
GUUUCGUUGGCGUAAUGGUAUCGCGGCUCCCUCCUAAGGAGAAGACUGCGGGUUCGAAUCCCGUACGGAACG [C4U A21U U26G G58A]	0.522
GUUUCGUUGGCGUAAUGGUACCGCGUCUCCCUCCUAAGGAGAAGACUGCGGGUUCGAGUCCCGUACUGAACG [C4U A21C G67U]	≤ 0.5
GUUUCGUUGGCGUAAUGGUACCGCGUCUCCCUCCUAAGGAGAAGACUGCGGGUUCGUGUCCCGUACGGAACG [C4U A21C A57U]	≤ 0.5
GUUUCGUUGGCGUAAUGGUUACGCGUCUCCCUCCUAAGGUGAAGACUGCGGGUUCGAGUCCCGUACCGAACG [C4U A20U A40U G67C]	≤ 0.5
GUUUCGUUGGCGUAAUGGUAACGCGUCUCCCUCCUAUGGAGAAGACUGCGGGUUCGAGUCCCGUAAGGAACG [C4U A37U C66A]	0.542
GUUUCGUUGGCGUAAUGGUAUCGUGUAUCCCUCCUACGGUGAAGACUGCGGGUUCGAGUCCCGUACCGAACG [C4U A21U C24U C27A A37C A40U G67C]	≤ 0.5
GUUUCGUUGGCGUAAUGGUUACGCGUCUUCCUCCUAAGGAGAAGACUGCGGGUUCGAGUCCCGUACGGAACG [C4U A20U C29U]	≤ 0.5
GUUUCGUUGGCGUAAUGGUUACGCGUCUCCCUCCUAAGGAGAAGAAUGCGGGUUCGAGUCCCGUACGGAACG [C4U A20U C46A]	1.02
GUUUCGUUGGCGUAAUGGUAACGCGUCUCCCUCCUACGGAGAAGACUGCGGGUUCGAGUCCCGUACGGAACG [C4U A37C]	0.884
GUUUCGUUGGCGUAAUGGUAGCGCGUCUCCCUCCUAAGGAGAAGAAUGCGGGUUCGAGUCCCGCACGGAACG [C4U A21G C46A U64C]	0.676
GUUUCGUUGGCGUAAUGGUAACGCGUCUCCCUCCUGAGGCGAACACUGCGGGUUCGAGUCCCGUACGGAACG [C4U A36G A40C G44C]	0.596

Variant	yeast fitness
GUUUCGUUGGCGUAAUGGUUACGCGUGUCGCCCCUAAGGAGAGGACUGCGGGUUCGAGUCCCGUCCGCAACG [C4U A20U C27G C30G U32C A43G A65C G68C]	≤ 0.5
GUUUCGUUGGCGUAAUGGUAACGCGUCUCCCUCCUGAGGAGAACACUGCGGGUUCGAGUCCCAUACGGAACG [C4U A36G G44C G63A]	0.572
GUUUCGUUGGCGUAAUGGUAACGCGUCUCCCUCCUAUGGAGAAGACUGCGGAUUCGAGUCCCGUACGGAACG [C4U A37U G52A]	≤ 0.5
GUUUCGUUGGCGUAAUGGUUACGCGUCUCCCUCCUAAGGAGAAGACUGCGGGUUCGAGUCGCGUACGGAACG [C4U A20U C61G]	≤ 0.5
GUUUCGUUGGCGUAAUGGUUACGCGUCUCCCUCCAAAAGAGAAGACUGCGGGUUCGAGUCCCGUACGGAACG [C4U A20U U35A G38A]	≤ 0.5
GUUUCGUUGGCGUAAUGGUUACGCGUCUCCCUCCUAAGGAGAAGACGGCGGGUUCGAAUCCAGUACGGAACG [C4U A20U U47G G58A C62A]	≤ 0.5
GUUUCGUUGGCGUAAUGGUACCGCAUCUCAGCCCUAAGGACAAGACUGCGGGUUCGAGUCCCGUACGGAACG [C4U A21C G25A C30A C31G U32C G41C]	≤ 0.5
GUUUCGUUGGCGUAAUGGUAACGCGUCUCCCUCCUACAGAGAAGACUGCGGGUUCGAGUCCCGUACGGAACG [C4U A37C G38A]	0.613
GUUUCGUUGGCGUAAUGGUAUCGCGUCUCCCUCCUAAGGAGAAGACUGCGGGUUUGAGUCCCGUACGGAACG [C4U A21U C55U]	≤ 0.5
GUUUCGUUGGCGUAAUGGUAACGCGUCUCCCUCCUAGGCAGAAGACUGCGGGUUCGAGUCCCGUACGGAACG [C4U A37G G39C]	≤ 0.5
GUUUCGUUGGCGUAAUGGUAGCGCGUCGCCCUCCUAAGGAGAAGACUGCGGGUUCGAGUACCGUACGGAACG [C4U A21G U28G C60A]	≤ 0.5
GUUUCGUUGGCGUAAUGGUAGAGCGUCUCCCUCCUAAGGAGAAGAAUGCGGGUUCGAGUCCCGUACGGAACG [C4U A21G C22A C46A]	0.563
GUUUCGUUGGCGUAAUGGUACCGCGUCUCAGCCCUAAGGACAAGACUGCGGGUUUGAGUCCCGUACGGAACG [C4U A21C C30A C31G U32C G41C C55U]	≤ 0.5
GUUUCGUUGGCGUAAUGGUAACGCGUCUCCCUCCUCAGGAGAAGACUGCGGGUUCGAGUCCCGUACGGAACG [C4U A36C]	0.542
GUUUCGUUGGCGUAAUGGUACCGCGUGUCCCUCCUAAGGAGACGACUACGGGUUCGAGUCCCGUAAGGAACG [C4U A21C C27G A43C G48A C66A]	≤ 0.5
GUUUCGUUGGCGUAAUGGUUACGCGUCUCCCUCCUAAGGAGAAGACUGCGGGCUCGAGUCCCGUACCGAACG [C4U A20U U53C G67C]	≤ 0.5
GUUUCGUUGGCGUAAUGGUUACGCGUCCCCCUCCUAAGGAGAAGACUGCGGGUUCGAGUCGCGUACGGAACG [C4U A20U U28C C61G]	≤ 0.5
GUUUCGUUGGCGUAAUGGUAACGCGUCUCCCUCCUACGGAGAAGACUGCCGGUUCGGGUCCCGUACGGAACG [C4U A37C G50C A57G]	≤ 0.5
GUUUCGUUGGCGUAAUGGUAGCGCGUCUCCCUCCUAAGGAGAAGACUGCGGGUUCGAGUCCCGUACGGAACG [C4U A21G]	1.1
